Results published in PMC13170702 (Nuclear medicine and biology, 2025).

Key:
healthy volunteers = assay: first-in-human adverse event monitoring in healthy volunteers; format: in vivo
How it was run: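 Participants were aged 56–75 (four male, four female). Tracer was given as an i.v. bolus (1–2 min) via a cephalic-vein catheter, supine, before 94 min of PET-MR over three sessions ending at 214 min. Adverse events were watched for continuously during scans, breaks and afterwards. Vital signs and ECG were taken ~60 min post-imaging, then physician/nurse review before discharge and off-site follow-up at 24–48 h. Later events were self-reported.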

[1] = organ radiation dose estimates, both OLINDA software versions; format: in vivo, human
How it was run: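 Per-participant organ doses from OLINDA 1.1 (ICRP-60) and 2.0 (ICRP-103) were pooled by sex as mean ± SD (n = 4 per sex), in mGy/MBq; effective dose in mSv/MBq. Males and females were compared at p < 0.05. Kidney dose per MBq was related to injected activity and benchmarked against FDA 21CFR361 single-study limits (30 mSv whole body; 50 mGy other organs).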

[2] = range of sex means from both software versions

COC(=O)[C@@H](N)CC(=O)Nc1ccc2c(c1)Cc1cc([18F])ccc1-2 [[^18F]RP-115, methyl N^4-(7-[^18F]fluoro-9H-fluoren-2-yl)asparaginate]
adverse events / pharmacological effects (healthy volunteers; 70.3–355 MBq i.v. bolus, n=8, ≤48 h and up to 1 year): no adverse events (AE) or clinically detectable pharmacological effects | tolerability (healthy volunteers; 70.3–355 MBq i.v., n=8, PET-MR scanning protocol): well tolerated | kidney dose per injected activity used for the limit ([1]; 0.237 mGy/MBq × 211 MBq = 50 mGy): 0.237 mGy/MBq | renal estimated radiation dose ([1]; Males 1–2 and Female 2, 289–355 MBq given): > 50 mSv | ratio of estimated kidney dose to radioactivity given ([1]; Males 1–2 and Female 4): > 0.21 mGy/MBq | critical organ ([1]; highest mean absorbed dose, primary route of elimination): kidneys | estimated absorbed doses, remaining organs and tissues and Effective dose ([1]; organs other than kidneys, liver, small intestine): < 0.035 mGy/MBq | kidneys mean absorbed estimated radiation dose [1, 2]: 0.142 to 0.214 mGy/MBq | liver mean absorbed dose [1, 2]: 0.0392 to 0.0449 mGy/MBq
